Square brackets hold non-standard residues; d marks the D form. Peptide text beside a SMILES is read from it. pGlu = O=C1CC[C@@H](C(=O)O)N1
Assays:
[1] = molecular target: T1, Gonadotropin-releasing hormone receptor (Rattus norvegicus) (UniProt P30969); experiment: Agonist activity at LH-RH receptor in Sprague-Dawley rat pituitary gland assessed as change in follicle-stimulating hormone release at 100 ug/ml incubated for 4 hrs measured every hour for 4 hrs by RIA
T1 sequence (whole entry): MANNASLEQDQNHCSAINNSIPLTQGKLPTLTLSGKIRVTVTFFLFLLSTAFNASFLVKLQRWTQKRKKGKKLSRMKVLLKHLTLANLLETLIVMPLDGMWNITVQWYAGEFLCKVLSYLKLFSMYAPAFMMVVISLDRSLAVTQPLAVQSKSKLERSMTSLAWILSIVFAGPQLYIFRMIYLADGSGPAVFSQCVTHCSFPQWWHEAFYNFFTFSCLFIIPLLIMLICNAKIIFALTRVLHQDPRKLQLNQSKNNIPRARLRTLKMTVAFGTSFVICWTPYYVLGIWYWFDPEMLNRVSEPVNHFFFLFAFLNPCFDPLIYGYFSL
How it was run: (§1)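 Two pituitaries from 20-day-old female rats per beaker, in 1 mL lactated Ringer's at 37 °C with shaking, 6 h total. Medium was replaced hourly. After two preincubation hours the analogue was present alone in hours 3–6 (peptide in µg/mL of medium). LH and FSH were measured by RIA as ng of LH-LER-1240-2 or FSH standard, given as Δ ± SEM with p values.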

[2] = molecular target: T1, Gonadotropin-releasing hormone receptor (Rattus norvegicus); experiment: Antagonist activity at LH-RH receptor in Sprague-Dawley rat pituitary gland assessed as change in LH-RH-induced luteinizing hormone release at 100 ug/ml preincubated for 2 hrs followed by LH-RH addition at 5th and 6th hr 5 mins post drug addition and measured every hour for 4 hrs by RIA
How it was run: (§2)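 Two pituitaries from 20-day-old female rats were incubated in 1 mL lactated Ringer's at 37 °C with shaking for 6 h, with medium replaced hourly. Analogue was added in hours 3–6. LH-RH at 0.3 ng/mL was added in hours 5–6, 5 min after the analogue. LH and FSH were measured by RIA against the LER-1240-2 or FSH standard and reported as Δ ng/mL ± SEM with p values.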

[3] = molecular target: T1, Gonadotropin-releasing hormone receptor (Rattus norvegicus); experiment: Antagonist activity at LH-RH receptor in Sprague-Dawley rat pituitary gland assessed as change in LH-RH-induced luteinizing hormone release at 10 ug/ml preincubated for 2 hrs followed by LH-RH addition at 5th and 6th hr 5 mins post drug addition and measured every hour for 4 hrs by RIA; how it was run: as §2
[4] = molecular target: T1, Gonadotropin-releasing hormone receptor (Rattus norvegicus); experiment: Antagonist activity at LH-RH receptor in Sprague-Dawley rat pituitary gland assessed as change in LH-RH-induced follicle-stimulating hormone release at 10 ug/ml preincubated for 2 hrs followed by LH-RH addition at 5th and 6th hr 5 mins post drug addition and measured every hour for 4 hrs by RIA; how it was run: as §2
[5] = molecular target: T1, Gonadotropin-releasing hormone receptor (Rattus norvegicus); experiment: Agonist activity at LH-RH receptor in Sprague-Dawley rat pituitary gland assessed as change in luteinizing hormone release at 100 ug/ml incubated for 4 hrs measured every hour for 4 hrs by RIA; how it was run: as §1
[6] = molecular target: T1, Gonadotropin-releasing hormone receptor (Rattus norvegicus); experiment: Antagonist activity at LH-RH receptor in Sprague-Dawley rat pituitary gland assessed as change in LH-RH-induced follicle-stimulating hormone release at 1 ug/ml preincubated for 2 hrs followed by LH-RH addition at 5th and 6th hr 5 mins post drug addition and measured every hour for 4 hrs by RIA; how it was run: as §2
[7] = molecular target: T1, Gonadotropin-releasing hormone receptor (Rattus norvegicus); experiment: Antagonist activity at LH-RH receptor in Sprague-Dawley rat pituitary gland assessed as change in LH-RH-induced luteinizing hormone release at 1 ug/ml preincubated for 2 hrs followed by LH-RH addition at 5th and 6th hr 5 mins post drug addition and measured every hour for 4 hrs by RIA; how it was run: as §2
[8] = molecular target: T1, Gonadotropin-releasing hormone receptor (Rattus norvegicus); experiment: Antagonist activity at LH-RH receptor in Sprague-Dawley rat pituitary gland assessed as change in LH-RH-induced follicle-stimulating hormone release at 100 ug/ml preincubated for 2 hrs followed by LH-RH addition at 5th and 6th hr 5 mins post drug addition and measured every hour for 4 hrs by RIA; how it was run: as §2

Row | SMILES | Activity [1] | Activity [2] | Activity [3] | Activity [4] | Activity [5] | Activity [6] | Activity [7] | Activity [8]
1 | CC(C)C[C@H](NC(=O)CNC(=O)[C@H](Cc1ccc(O)cc1)NC(=O)[C@H](CO)NC(=O)[C@H](CO)NC(=O)[C@H](CC(C)C)NC(=O)[C@@H]1CCC(=O)N1)C(=O)N[C@@H](CCCNC(=N)N)C(=O)N1CCC[C@H]1C(=O)NCC(N)=O ([pGlu]LSSYGLRPG-NH2) | -367 ng/mL | 90 ng/mL | 88 ng/mL | 6540 ng/mL | -7 ng/mL | – | – | –
2 | CCNC(=O)[C@@H]1CCCN1C(=O)[C@H](CCCNC(=N)N)NC(=O)[C@H](CC(C)C)NC(=O)[C@@H](C)NC(=O)[C@H](Cc1ccc(O)cc1)NC(=O)[C@H](CO)NC(=O)[C@H](C)NC(=O)[C@H](CC)NC(=O)[C@@H]1CCC(=O)N1 | 184 ng/mL | 62 ng/mL | 56 ng/mL | 2970 ng/mL | -3 ng/mL | 2610 ng/mL | 157 ng/mL | 1780 ng/mL
3 | CC(C)C[C@H](NC(=O)CNC(=O)[C@H](Cc1ccc(O)cc1)NC(=O)[C@H](CO)NC(=O)[C@H](CC(N)=O)NC(=O)[C@H](CC(C)C)NC(=O)[C@@H]1CCC(=O)N1)C(=O)N[C@@H](CCCNC(=N)N)C(=O)N1CCC[C@H]1C(=O)NCC(N)=O ([pGlu]LNSYGLRPG-NH2) | -1270 ng/mL | 185 ng/mL | – | – | 18 ng/mL | – | – | 2300 ng/mL
4 | CCNC(=O)[C@@H]1CCCN1C(=O)[C@H](CCCNC(=N)N)NC(=O)[C@H](CC(C)C)NC(=O)[C@@H](C)NC(=O)[C@H](Cc1ccc(O)cc1)NC(=O)[C@H](CO)NC(=O)[C@H](C)NC(=O)[C@@H](NC(=O)[C@@H]1CCC(=O)N1)[C@@H](C)CC | 1020 ng/mL | 49 ng/mL | – | – | 42 ng/mL | – | – | 1910 ng/mL
5 | CC(C)C[C@H](NC(=O)[C@@H]1CCC(=O)N1)C(=O)N[C@@H](C)C(=O)N[C@@H](CO)C(=O)N[C@@H](Cc1ccc(O)cc1)C(=O)N[C@H](C)C(=O)N[C@@H](CC(C)C)C(=O)N[C@@H](CCCNC(=N)N)C(=O)N1CCC[C@H]1C(=O)NCC(N)=O | -351 ng/mL | 115 ng/mL | 149 ng/mL | 8150 ng/mL | 13 ng/mL | 7020 ng/mL | 230 ng/mL | 5850 ng/mL
6 | CC(C)C[C@H](NC(=O)CNC(=O)[C@H](Cc1ccc(O)cc1)NC(=O)[C@H](CO)NC(=O)[C@H](CC(C)C)NC(=O)[C@@H](NC(=O)[C@@H]1CCC(=O)N1)[C@@H](C)O)C(=O)N[C@@H](CCCNC(=N)N)C(=O)N1CCC[C@H]1C(=O)NCC(N)=O ([pGlu]TLSYGLRPG-NH2) | 699 ng/mL | 180 ng/mL | 180 ng/mL | 3080 ng/mL | 14 ng/mL | – | – | 3230 ng/mL

Source: ChEMBL document CHEMBL3272172, “Inhibition of the activity of the luteinizing hormone-releasing hormone (LH-RH) by analogues with variations at positions 2, 3, and 6 and the carboxyl terminus” (J Med Chem, 1977)
